From ChEMBL document CHEMBL1150391, “Pyridinium cationic-dimer antimalarials, unlike chloroquine, act selectively between the schizont stage and the ring stage of Plasmodium falciparum” (Bioorg Med Chem, 2008)
pEC50: −log10 of the molar value. Active and inactive are the calls of the source. The rule behind the calls is not given here.

Tests used:
Plasmodium falciparum [1] = assay: Antimalarial activity as synchronized late trophozoites of chloroquine-sensitive Plasmodium falciparum FCR3 in human erythrocytes at 5 uL by Diff-Quick stain; assay type: functional, organism-based
In short: (§1)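 Cultures synchronized twice with 5% D-sorbitol 40 h apart (>80% rings); stage checked microscopically before dosing. Compound added at ring, middle trophozoite, late trophozoite or schizont stage; 5% erythrocytes, about 1.0% parasitemia, compound in 0.1% DMSO at 100 times the IC50. 48 h, 37 °C; medium and compound renewed at 24 h. Infection ratio counted per at least 2000 erythrocytes in Diff-Quik films every 6 h; duplicate, versus compound-free control.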

Plasmodium falciparum [2] = assay: Antimalarial activity as synchronized middle trophozoites of chloroquine-sensitive Plasmodium falciparum FCR3 in human erythrocytes at 5 uL by Diff-Quick stain; assay type: functional, organism-based; in short: as §1
FM3A = assay: Cytotoxicity against mouse FM3A cells assessed as inhibition of increase in cell density after 48 hrs; assay type: cell-based
In short: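 Mouse mammary tumor FM3A (subclone F28-7) cells kept in suspension in ES medium with 2% heat-inactivated FBS, seeded at 5 × 10⁴ cells/mL, compounds added in DMSO. 48 h, 37 °C, 5% CO2; cells counted microscopically. Duplicate wells, mean of three experiments; IC50 is the concentration giving 50% inhibition of cell-density increase versus control.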

Plasmodium falciparum [3] = assay: Antimalarial activity as synchronized schizonts of chloroquine-sensitive Plasmodium falciparum FCR3 in human erythrocytes at 5 uL by Diff-Quick stain; assay type: functional, organism-based; in short: as §1
Plasmodium falciparum [4] = assay: Antimalarial activity as reduced parasitaemia after 72 hrs against chloroquine-sensitive Plasmodium falciparum FCR3 in human erythrocytes by Diff-Quick stain; assay type: functional, organism-based; conditions: FCR3, 72 h
In short: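 FCR-3 grown in type A human RBCs (5% hematocrit stock culture) in RPMI 1640 with HEPES, NaHCO3, gentamicin and 10% heat-inactivated type A human serum. Assay: 0.3% parasitemia, 3% final hematocrit, DMSO compound dilutions; 72 h, 37 °C, 5% CO2/5% O2/90% N2. Parasitemia read from Diff-Quik thin films. Duplicate wells, mean of three experiments; IC50 taken from the growth-inhibition curve.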

Plasmodium falciparum [5] = assay: Antimalarial activity as synchronized ring-stage of chloroquine-sensitive Plasmodium falciparum FCR3 infected human erythrocytes at 5 uL by Diff-Quick stain; assay type: functional, organism-based; in short: as §1

| Compound | pEC50 (Plasmodium falciparum [4]) | Activity (Plasmodium falciparum [1]) | Activity (Plasmodium falciparum [2]) | pEC50 (FM3A) | Activity (Plasmodium falciparum [3]) | Activity (Plasmodium falciparum [5]) |
| --- | --- | --- | --- | --- | --- | --- |
| O=C(Nc1ccc(Br)cc1)c1cc[n+](CCCCCCCCCC[n+]2ccc(C(=O)Nc3ccc(Br)cc3)cc2)cc1 | 7.82 | – | – | 5.86 | – | – |
| O=C(Nc1ccc(Cl)cc1)c1cc[n+](CCCCCCCCCC[n+]2ccc(C(=O)Nc3ccc(Cl)cc3)cc2)cc1 | 8.10 | – | – | 5.72 | – | – |
| N#Cc1ccc(NC(=O)c2cc[n+](CCCCCCCCCC[n+]3ccc(C(=O)Nc4ccc(C#N)cc4)cc3)cc2)cc1 | 7.46 | – | – | 4.37 | – | – |
| CCCCCCNC(=O)c1cc[n+](CCCCCCCCCC[n+]2ccc(C(=O)NCCCCCC)cc2)cc1 | 8.30 | inactive | inactive | 4.98 | Active | inactive |
| CCCCNC(=O)c1cc[n+](CCCCCCCCCCCC[n+]2ccc(C(=O)NCCCC)cc2)cc1 | 7.00 | – | – | 4.28 | – | – |
| O=C(Nc1ccc([N+](=O)[O-])cc1)c1cc[n+](CCCCCCCCCC[n+]2ccc(C(=O)Nc3ccc([N+](=O)[O-])cc3)cc2)cc1 | 7.13 | – | – | 5.22 | – | – |
| O=C(Nc1ccc(I)cc1)c1cc[n+](CCCCCCCCCC[n+]2ccc(C(=O)Nc3ccc(I)cc3)cc2)cc1 | 7.92 | – | – | 5.85 | – | – |

More lines, in order of rising pEC50 (Plasmodium falciparum [4]), values ahead:

| pEC50 (Plasmodium falciparum [4]) | Compound | Activity (Plasmodium falciparum [1]) | Activity (Plasmodium falciparum [2]) | pEC50 (FM3A) | Activity (Plasmodium falciparum [3]) | Activity (Plasmodium falciparum [5]) |
| --- | --- | --- | --- | --- | --- | --- |
| 7.41 | Cc1ccc(NC(=O)c2cc[n+](CCCCCCCCCC[n+]3ccc(C(=O)Nc4ccc(C)cc4)cc3)cc2)cc1 | – | – | 4.59 | – | – |
| 7.48 | O=C(Nc1ccc(C(F)(F)F)cc1)c1cc[n+](CCCCCCCCCC[n+]2ccc(C(=O)Nc3ccc(C(F)(F)F)cc3)cc2)cc1 | – | – | 5.29 | – | – |
| 7.54 | O=C(Nc1ccccc1)c1cc[n+](CCCCCCCCCC[n+]2ccc(C(=O)Nc3ccccc3)cc2)cc1 | inactive | inactive | 4.37 | Active | inactive |
| 7.68 | O=C(Nc1ccc(F)cc1)c1cc[n+](CCCCCCCCCC[n+]2ccc(C(=O)Nc3ccc(F)cc3)cc2)cc1 | – | – | 4.56 | – | – |
